{"source": "paper PMC9303875", "about": "(Clinical Pharmacology in Drug Development, 2022)", "key": {"[1]": {"type": "in vivo, human", "details": "for time to steady-state PK based on Ctrough: continuous once-daily dosing combined with chemotherapy", "method_in_brief": "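Samples were taken predose and 0.5–8 h (24 h per footnote) post-dose with once-daily dosing. AUC0-24, Cmax, tmax and Ctrough were derived using actual times, and predose BLQ values were set to 0. Accumulation ratio was C1D14/C1D1 or C1D21/C1D8 of induction. Steady state was judged from Ctrough across cycles, and consolidation data pooled both regimens (ME or ARA-C).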"}, "plasma 2-HG": {"system": "plasma 2-HG", "experiment": "Plasma 2-HG pharmacodynamics in patients with newly diagnosed mIDH1/2 AML", "type": "in vivo, human", "details": "for reduction of mean trough plasma 2-HG concentrations (up to): after multiple doses, combined with chemotherapy; for mean reduction in plasma 2-HG concentration: enasidenib started C1D1, by induction C1D14", "method_in_brief": "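Plasma was sampled within 30 min predose and at 0.5, 2, 4, 6, 8 (and 24, per footnote) h on induction C1D1/C1D14 and consolidation C1D1; the delayed-start cohort was sampled on C1D8/C1D21. 2-HG was measured by surrogate-analyte (¹³C₅ 2-HG) LC-MS/MS, LLOQ 30 ng/mL, with BLQ set to LLOQ. AUEC0-8, AUEC0-24, BAUEC0-24 and Rtrough used actual times. C1D14 reductions were grouped by best overall response: CR; IR (CRi, CRp, MLFS, PR); NR (SD, PD).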"}, "bone marrow 2-HG": {"system": "bone marrow 2-HG", "experiment": "Bone marrow 2-HG pharmacodynamics in patients with newly diagnosed mIDH1/2 AML", "type": "in vivo, human", "details": "after multiple doses; combined with chemotherapy", "method_in_brief": "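Bone marrow aspirates from patients on oral ivosidenib or enasidenib once daily plus chemotherapy. 2-HG was quantified by LC-MS/MS using a qualified surrogate analyte method, with ¹³C₅ 2-HG as the surrogate for calibrators and QCs. LLOQ was 10 ng/mL, and BLQ values were set to LLOQ. Percentage reduction from baseline was computed using actual times relative to dosing.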"}, "[2]": {"details": "cited from earlier work"}, "2-HG [3]": {"system": "2-HG", "details": "cited from earlier work; for plasma 2-HG reduction from baseline, maximum / plasma 2-HG reduction from baseline, median: enasidenib 100 mg once daily"}, "[4]": {"system": "advanced mIDH2 hematologic malignancies", "details": "cited from earlier work"}, "IDH2-R172": {"system": "IDH2-R172", "details": "preclinical and in vitro data; cited from earlier work"}, "[5]": {"details": "cited from earlier work", "remark": "listed apart in the source"}, "2-HG [6]": {"system": "2-HG", "details": "ivosidenib 500 mg once daily single agent, cited from earlier work"}, "mIDH1 R/R AML": {"system": "mIDH1 R/R AML", "details": "patients with mIDH1 R/R AML; ivosidenib 500 mg once daily; cited from earlier work"}, "CYP3A4": {"system": "CYP3A4", "details": "healthy participants; cited from earlier work"}, "[7]": {"details": "enasidenib 100 mg QD + chemotherapy, Consolidation C1D1"}, "[8]": {"details": "enasidenib 100 mg QD starting day 1 + chemotherapy, Induction C1D1"}, "[9]": {"details": "enasidenib 100 mg QD starting day 1 + chemotherapy, Induction C1D14"}, "[10]": {"details": "enasidenib 100 mg QD starting day 8 + chemotherapy, Induction C1D8"}, "[11]": {"details": "enasidenib 100 mg QD starting day 8 + chemotherapy, Induction C1D21"}, "[12]": {"details": "ivosidenib 500 mg QD + chemotherapy, Consolidation C1D1"}, "[13]": {"details": "ivosidenib 500 mg QD + chemotherapy, Induction C1D14 / induction C1D1"}, "[14]": {"details": "ivosidenib 500 mg QD + chemotherapy, Induction C1D1"}, "[15]": {"details": "ivosidenib 500 mg QD + chemotherapy, Induction C1D14"}}, "note": "Read-outs that look alike come from different tables or passages of the source. Marks after values point to notes of the source that are not given here."}
{"smiles": "CC(C)(O)CNc1nc(Nc2ccnc(C(F)(F)F)c2)nc(-c2cccc(C(F)(F)F)n2)n1", "note": "[Enasidenib, enasidenib]", "values": [{"measurement": "time to steady-state PK based on Ctrough", "setting": "[1]", "value": "≤ 14", "unit": "days"}, {"measurement": "Racc AUC0-24 (accumulation ratio based on AUC0-24), mean (SD)", "setting": "[1]; [7]", "value": "7.93 (4.29); 18"}, {"measurement": "Racc Cmax (accumulation ratio based on Cmax), mean (SD)", "setting": "[1]; [7]", "value": "7.15 (4.59); 24"}, {"measurement": "reduction of mean trough plasma 2-HG concentrations (up to)", "setting": "plasma 2-HG", "value": "≤ 99", "unit": "%"}, {"measurement": "%BAUEC0-24 (percentage reduction of plasma 2-HG based on AUEC0-24), mean (RSD%)", "setting": "plasma 2-HG; [7]", "value": "80.6 (25.1); 21%"}, {"measurement": "%Rtrough (percentage reduction of plasma 2-HG at the end of a dosing interval), mean (RSD%)", "setting": "plasma 2-HG; [7]", "value": "77.1 (37.8); 21%"}, {"measurement": "Plasma 2-HG AUEC0-24, mean (RSD%)", "setting": "plasma 2-HG; [7]", "value": "1800 (116.1); 21 ng • h/mL"}, {"measurement": "%BAUEC0-24 (percentage reduction of plasma 2-HG based on AUEC0-24), mean (RSD%)", "setting": "plasma 2-HG; [8]", "value": "18.7 (108.0); 57%"}, {"measurement": "%Rtrough (percentage reduction of plasma 2-HG at the end of a dosing interval), mean (RSD%)", "setting": "plasma 2-HG; [8]", "value": "37.8 (68.2); 57%"}, {"measurement": "%BAUEC0-24 (percentage reduction of plasma 2-HG based on AUEC0-24), mean (RSD%)", "setting": "plasma 2-HG; [9]", "value": "85.0 (24.7); 45%"}, {"measurement": "%Rtrough (percentage reduction of plasma 2-HG at the end of a dosing interval), mean (RSD%)", "setting": "plasma 2-HG; [9]", "value": "84.7 (24.6); 45%"}, {"measurement": "Plasma 2-HG AUEC0-24, mean (RSD%)", "setting": "plasma 2-HG; [9]", "value": "2030 (134.4); 45 ng • h/mL"}, {"measurement": "%BAUEC0-24 (percentage reduction of plasma 2-HG based on AUEC0-24), mean (RSD%)", "setting": "plasma 2-HG; [10]", "value": "73.9 (28.1); 16%"}, {"measurement": "%Rtrough (percentage reduction of plasma 2-HG at the end of a dosing interval), mean (RSD%)", "setting": "plasma 2-HG; [10]", "value": "82.8 (18.0); 16%"}, {"measurement": "Plasma 2-HG AUEC0-24, mean (RSD%)", "setting": "plasma 2-HG; [10]", "value": "3960 (72.5); 16 ng • h/mL"}, {"measurement": "%BAUEC0-24 (percentage reduction of plasma 2-HG based on AUEC0-24), mean (RSD%)", "setting": "plasma 2-HG; [11]", "value": "83.1 (34.6); 15%"}, {"measurement": "%Rtrough (percentage reduction of plasma 2-HG at the end of a dosing interval), mean (RSD%)", "setting": "plasma 2-HG; [11]", "value": "82.3 (40.5); 15%"}, {"measurement": "Plasma 2-HG AUEC0-24, mean (RSD%)", "setting": "plasma 2-HG; [11]", "value": "1670 (130.2); 15 ng • h/mL"}, {"measurement": "mean reduction in plasma 2-HG concentration", "setting": "plasma 2-HG; patients with IDH2-R140 mutations (n = 41)", "value": 89.3, "unit": "%"}, {"measurement": "mean reduction in plasma 2-HG concentration", "setting": "plasma 2-HG; patients with IDH2-R172 mutations (n = 14)", "value": 76.9, "unit": "%"}, {"measurement": "arithmetic mean percentage reduction of plasma 2-HG based on BAUEC0-8", "setting": "plasma 2-HG; enasidenib starting on induction C1D1, following the first enasidenib dose", "value": 7.1, "unit": "%"}, {"measurement": "reduction in plasma 2-HG AUEC0-8", "setting": "plasma 2-HG; enasidenib starting on induction C1D8, at C1D8", "value": 71.6, "unit": "%"}, {"measurement": "median 2-HG reduction", "setting": "plasma 2-HG; in this study, enasidenib combined with chemotherapy", "value": "> 75", "unit": "%"}, {"measurement": "reduction of mean trough bone marrow 2-HG concentrations (up to)", "setting": "bone marrow 2-HG", "value": "up to 99%"}, {"measurement": "terminal half-life", "setting": "[2]; enasidenib single agent", "value": "≈ 137 hours"}, {"measurement": "time to steady state", "setting": "[2]; enasidenib single agent", "value": "≤ 29", "unit": "days"}, {"measurement": "accumulation", "setting": "[2]; once-daily administration, ref data on file", "value": "≈ 10 fold"}, {"measurement": "plasma 2-HG reduction from baseline, maximum", "setting": "2-HG [3]; IDH2-R140Q mutations", "value": 99, "unit": "%"}, {"measurement": "plasma 2-HG reduction from baseline, median", "setting": "2-HG [3]; IDH2-R140Q mutations", "value": 93, "unit": "%"}, {"measurement": "plasma 2-HG reduction from baseline, maximum", "setting": "2-HG [3]; IDH2-R172K mutations", "value": 94, "unit": "%"}, {"measurement": "plasma 2-HG reduction from baseline, median", "setting": "2-HG [3]; IDH2-R172K mutations", "value": 28, "unit": "%"}, {"measurement": "median reduction in 2-HG concentrations from baseline", "setting": "2-HG [3]; enasidenib dose of 100 mg", "value": 90.4, "unit": "%"}, {"measurement": "median reduction in 2-HG concentrations from baseline", "setting": "2-HG [3]; enasidenib doses of <100 mg", "value": 92.4, "unit": "%"}, {"measurement": "median reduction in 2-HG concentrations from baseline", "setting": "2-HG [3]; enasidenib doses of >100 mg", "value": 93.1, "unit": "%"}, {"measurement": "ORR", "setting": "[4]; all patients receiving enasidenib 100 mg once daily", "value": 38.5, "unit": "%"}, {"measurement": "ORR", "setting": "[4]; enasidenib 100 mg once daily, patients with IDH2-R140 mutations", "value": 35.4, "unit": "%"}, {"measurement": "ORR", "setting": "[4]; enasidenib 100 mg once daily, patients with IDH2-R172 mutations", "value": 53.3, "unit": "%"}, {"measurement": "potency against IDH2-R172 compared with IDH2-R140", "setting": "IDH2-R172", "value": "less potent"}]}
{"smiles": "N#Cc1ccnc(N2C(=O)CC[C@H]2C(=O)N(c2cncc(F)c2)[C@H](C(=O)NC2CC(F)(F)C2)c2ccccc2Cl)c1", "note": "[Ivosidenib, ivosidenib]", "values": [{"measurement": "time to steady-state PK based on Ctrough", "setting": "[1]", "value": "≤ 14", "unit": "days"}, {"measurement": "Racc AUC0-24 (accumulation ratio based on AUC0-24), mean (SD)", "setting": "[1]; [12]", "value": "1.38 (0.83); 24"}, {"measurement": "Racc Cmax (accumulation ratio based on Cmax), mean (SD)", "setting": "[1]; [12]", "value": "1.21 (0.69); 30"}, {"measurement": "Racc AUC0-24 (accumulation ratio based on AUC0-24), mean (SD)", "setting": "[1]; [13]", "value": "2.35 (1.2); 38"}, {"measurement": "Racc Cmax (accumulation ratio based on Cmax), mean (SD)", "setting": "[1]; [13]", "value": "1.69 (0.71); 49"}, {"measurement": "reduction of mean trough plasma 2-HG concentrations (up to)", "setting": "plasma 2-HG", "value": "≤ 99", "unit": "%"}, {"measurement": "%BAUEC0-24 (percentage reduction of plasma 2-HG based on AUEC0-24), mean (RSD%)", "setting": "plasma 2-HG; [12]", "value": "91.0 (16.9); 28%"}, {"measurement": "%Rtrough (percentage reduction of plasma 2-HG at the end of a dosing interval), mean (RSD%)", "setting": "plasma 2-HG; [12]", "value": "90.7 (17.2); 28%"}, {"measurement": "Plasma 2-HG AUEC0-24, mean (RSD%)", "setting": "plasma 2-HG; [12]", "value": "1090 (39.8); 29 ng • h/mL"}, {"measurement": "%BAUEC0-24 (percentage reduction of plasma 2-HG based on AUEC0-24), mean (RSD%)", "setting": "plasma 2-HG; [14]", "value": "53.0 (30.5); 48^b %"}, {"measurement": "%Rtrough (percentage reduction of plasma 2-HG at the end of a dosing interval), mean (RSD%)", "setting": "plasma 2-HG; [14]", "value": "80.8 (28.1); 48^b %"}, {"measurement": "%BAUEC0-24 (percentage reduction of plasma 2-HG based on AUEC0-24), mean (RSD%)", "setting": "plasma 2-HG; [15]", "value": "90.0 (23.8); 46%"}, {"measurement": "%Rtrough (percentage reduction of plasma 2-HG at the end of a dosing interval), mean (RSD%)", "setting": "plasma 2-HG; [15]", "value": "89.8 (23.9); 46%"}, {"measurement": "Plasma 2-HG AUEC0-24, mean (RSD%)", "setting": "plasma 2-HG; [15]", "value": "1120 (51.8); 47 ng • h/mL"}, {"measurement": "reduction of mean trough bone marrow 2-HG concentrations (up to)", "setting": "bone marrow 2-HG", "value": "up to 99%"}, {"measurement": "half-life", "setting": "[5]; ivosidenib 500 mg once daily single agent, after a single dose", "value": 93, "unit": "h"}, {"measurement": "accumulation ratio", "setting": "[5]; ivosidenib 500 mg once daily single agent, after multiple doses", "value": "≈ 2 fold"}, {"measurement": "time to steady state based on observed Ctrough", "setting": "[5]; ivosidenib 500 mg once daily single agent", "value": "≤ 14", "unit": "days"}, {"measurement": "ivosidenib clearance with concomitant moderate or strong CYP3A4 inhibitors", "setting": "[5]; patients, phase 1 single-agent study", "value": "decreased"}, {"measurement": "patients achieving a ≥90% reduction in plasma 2-HG concentrations", "setting": "2-HG [6]; after multiple doses", "value": 71, "unit": "%"}, {"measurement": "reduction in bone marrow 2-HG concentrations", "setting": "2-HG [6]", "value": "> 90", "unit": "%"}, {"measurement": "overall response rate (ORR)", "setting": "mIDH1 R/R AML", "value": 41.6, "unit": "%"}, {"measurement": "AUC parameters when coadministered with itraconazole", "setting": "CYP3A4", "value": "increased"}, {"measurement": "Cmax when coadministered with itraconazole", "setting": "CYP3A4", "value": "unaffected"}]}
